Test results as given in ChEMBL document CHEMBL1137649, “Mupirocin-resistant, methicillin-resistant Staphylococcus aureus strains in Canadian hospitals” (2007).
Converted amounts (≈) assume the structure as drawn.

What was measured:
Format in all cases: functional
[1] = tested on: Staphylococcus aureus; experiment: Antimicrobial activity against mupirocin-susceptible methicillin-resistant Staphylococcus aureus by broth microdilution method
Summary of the method: (§1)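 Clinical MRSA isolates (4,980) from 32 Canadian hospitals, 1995–2004, confirmed by multiplex PCR for mecA and nuc. Susceptibility done by broth microdilution following CLSI guidelines. Inducible clindamycin resistance in macrolide-resistant isolates detected by standardized disk approximation test. Isolates grouped as high-level mupirocin-resistant or mupirocin-susceptible. Resistance rates expressed as percentage of isolates per group.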

[2] = tested on: Staphylococcus aureus; experiment: Antimicrobial activity against mupirocin-resistant methicillin-resistant Staphylococcus aureus by broth microdilution method; summary of the method: as §1
[3] = tested on: Staphylococcus aureus; experiment: Antimicrobial activity against mupirocin-susceptible methicillin-resistant Staphylococcus aureus assessed as resistant rate by broth microdilution method; summary of the method: as §1
[4] = tested on: Staphylococcus aureus; experiment: Antimicrobial activity against mupirocin-resistant methicillin-resistant Staphylococcus aureus assessed as resistant rate by broth microdilution method; summary of the method: as §1

Row | Compound | MIC [1] [µg/mL] | MIC90 [1] [µg/mL] | MIC [2] [µg/mL] | MIC90 [2] [µg/mL] | Activity [3] [%] | Activity [4] [%]
1 | CC[C@H]1OC(=O)[C@H](C)[C@@H](O[C@H]2C[C@@](C)(OC)[C@@H](O)[C@H](C)O2)[C@H](C)[C@@H](O[C@@H]2O[C@H](C)C[C@H](N(C)C)[C@H]2O)[C@](C)(O)C[C@@H](C)C(=O)[C@H](C)[C@@H](O)[C@]1(C)O [ERYTHROMYCIN] | ≤ 4 | > 8 | ≥ 512 | > 8 | 94 | 86
2 | CO[C@H]1/C=C/O[C@@]2(C)Oc3c(C)c(O)c4c(O)c(c(/C=N/N5CCN(C)CC5)c(O)c4c3C2=O)NC(=O)/C(C)=C\C=C\[C@H](C)[C@H](O)[C@@H](C)[C@@H](O)[C@@H](C)[C@H](OC(C)=O)[C@@H]1C [RIFAMPIN] | ≤ 4 | < 0.5 | ≥ 512 | < 0.5 | 2 | 4
3 | CN[C@H](CC(C)C)C(=O)N[C@H]1C(=O)N[C@@H](CC(N)=O)C(=O)N[C@H]2C(=O)N[C@H]3C(=O)N[C@H](C(=O)N[C@H](C(=O)O)c4cc(O)cc(O)c4-c4cc3ccc4O)[C@H](O)c3ccc(c(Cl)c3)Oc3cc2cc(c3O[C@@H]2O[C@H](CO)[C@@H](O)[C@H](O)[C@H]2O[C@H]2C[C@](C)(N)[C@H](O)[C@H](C)O2)Oc2ccc(cc2Cl)[C@H]1O [VANCOMYCIN] | ≤ 4 | 1 (≈ 0.69 µM) | ≥ 512 | 1 (≈ 0.69 µM) | 0 | 0
4 | CC(=O)O[C@H]1C[C@@]2(C)[C@@H](C[C@@H](O)[C@H]3[C@@]4(C)CC[C@@H](O)[C@@H](C)[C@@H]4CC[C@@]32C)/C1=C(\CCC=C(C)C)C(=O)O [FUSIDIC ACID] | ≤ 0.5 | 0.5 (≈ 0.968 µM) | ≥ 512 | > 8 | 4 | 21
5 | CC(=O)NC[C@H]1CN(c2ccc(N3CCOCC3)c(F)c2)C(=O)O1 [LINEZOLID] | ≤ 4 | 1 (≈ 2.96 µM) | ≥ 512 | 2 (≈ 5.93 µM) | 0 | 0
6 | C/C(=C\C(=O)OCCCCCCCCC(=O)O)C[C@@H]1OC[C@H](C[C@@H]2O[C@H]2[C@@H](C)[C@H](C)O)[C@@H](O)[C@H]1O [MUPIROCIN] | ≤ 4 | 0.5 (≈ 0.999 µM) | ≥ 512 | > 512 | 0 | 100
7 | O=C(O)c1cn(C2CC2)c2cc(N3CCNCC3)c(F)cc2c1=O [CIPROFLOXACIN] | ≤ 4 | > 8 | ≥ 512 | > 8 | 90 | 75
8 | CN(C)[C@@H]1C(O)=C(C(N)=O)C(=O)[C@@]2(O)C(O)=C3C(=O)c4c(O)cccc4[C@@](C)(O)[C@H]3C[C@@H]12 [TETRACYCLINE] | ≤ 4 | > 16 | ≥ 512 | < 4 | 23 | 7
9 | CCC[C@@H]1C[C@@H](C(=O)N[C@@H]([C@H]2O[C@H](SC)[C@H](O)[C@@H](O)[C@H]2O)[C@H](C)Cl)N(C)C1 [CLINDAMYCIN] | ≤ 4 | > 8 | ≥ 512 | > 8 | 86 | 85
